Dynein cargo inh: blocks dynein driven cargo transport along microtubules; 3617.4 mouse cells, GR-EGFP nuclear translocation imaging; test concentration mostly 20 µM; stimulated with dexamethasone, 1 µM; stronger effect = lower value; z-score, hits read low; hit rate 0.47% among 220,000;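 active = plate z-score of nuclear minus cytoplasmic receptor signal below a set negative limit, without overly bright fluorescence or cell loss, cut at about -3.5 in these data, passing the limit was not always enough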;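 note: z-score of nuclear minus cytoplasmic ring GR-EGFP intensity difference per well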
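Also added – dexamethasone, 1.0 µM final · Buffer or medium – tet-free, stripped-serum medium · Schedule – induction 48 h, compound 1 h, agonist 30 min · Detection – formaldehyde fixation, Hoechst nuclear stain, 10x automated fluorescence imaging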
UPR XBP1 act: adaptive UPR (XBP1) activation; activation, % at 20 µM; hit rate 0.33% among 330,000; AID 463104; CHO-XBP1 luciferase reporter, IRE1-XBP1 UPR activation, luminescence; percent of tunicamycin response, DMSO as zero;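 active = versus positive control, 20 µM dose yields 30% or more activation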
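incubation = overnight seeding at 37 °C, 6 h compound treatment at 37 °C | assay system = CHO-XBP1 cells stably carrying IRE1-XBP1-driven luciferase reporter | input = 1000 cells per well | detection = luciferase luminescence | dosing = single point, 20 µM final compound, 1% DMSO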
Lmaj promast: Leishmania major promastigote growth inhibition; Leishmania major promastigotes, resazurin fluorescence viability; inhibition, % at 10 µM; hit rate 9% among 200,000; AID 1063; in the data active = inhibition above about 50%;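 note: promastigotes grown with compound for 44 hours at 28 °C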
CHOP inhibitor: blocks CHOP induction under ER stress. hit rate 3.8% among 220,000. CHO-K1 CHOP-promoter luciferase, tunicamycin-induced, 15-18 h. AID 2732. inhibition, % at 10 µM;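 active = compounds that reduced the stress-induced luciferase reporter signal by more than about 70% of percent inhibition, limit read from the data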
CHOP UPR activ: activators of apoptotic arm of unfolded protein response (CHOP); CHO-CHOP luciferase reporter, UPR activation, luminescence; percent of tunicamycin response over DMSO baseline; activation, % at 10 µM; hit rate 0.34% among 330,000; AID 449763;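 active = at 10 µM dose, activation of 40% or more, normalized to positive control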
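measured by = luciferase luminescence | assay system = CHO-CHOP cells, stable luciferase reporter of PERK-eIF2a-CHOP signalling | amount = 500 reporter cells seeded per well | timing = 6 h compound exposure at 37 °C after overnight seeding | controls = positive tunicamycin 10 µg/mL, negative DMSO alone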
T cruzi inh: blocks replication of Trypanosoma cruzi | T. cruzi beta-gal in NIH3T3, luminescence, 90 h | inhibition, % (test concentration not listed) | hit rate 1.4% among 300,000;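 active = mean inhibition across valid replicates above about 55%, limit read from the data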;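 note: signal also drops with host cell toxicity which is not excluded here; higher percent means less beta-gal luminescence so fewer parasites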
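Assay system: NIH/3T3 host cells with β-galactosidase reporter T. cruzi; input: 5,000 host fibroblasts per well; compound: single 50 nL compound addition per well in DMSO; timing: ≥90 h infection period, 3 h prior cell attachment; measured by: GalScreen β-gal luminescence, detergent lysis, 60 min; evaluation: percent inhibition of parasite-derived β-gal signal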
Numbers stand for hits; 0 = inactive; - = no result given; ! = not confirmed by another sample. The entries come from a sample that favours hits as a whole.

SMILES | Dynein cargo inh | UPR XBP1 act | Lmaj promast | CHOP inhibitor | CHOP UPR activ | T cruzi inh
Cc1ccc(N(CC(=O)NC2CCC(C)CC2)S(=O)(=O)c2cccnc2)cc1 (configuration not stated) | 0 | 0 | 67 | 0 | 0 | 0
CC#CC(=O)N1CCC(CCC(=O)N(C)Cc2ccccc2)CC1 | - | 0 | - | - | 0 | 0
COc1cccc(CNC(=O)C(c2ccc(Cl)cc2)C(C)C)c1 (configuration not stated) | 0 | 0 | 57 | 0 | 0 | 0
Cc1nn(C)cc1CN1CCC(CO)(CCOc2ccccc2)CC1 | 0 | 0 | 74 | 0 | 0 | 0
CCN1CCN(c2cc(C)c3cc(NC(=S)N4CCN(c5ccccc5)CC4)ccc3n2)CC1 | 0 | 0 | 99.8 | 0 | 0 | 58.0
O=C(N/N=C/c1ccc(N2CCOCC2)cc1)c1ccccc1OCCOc1ccccc1 | 0 | 0 | 61 | 0 | 0 | 0
N=c1c(S(=O)(=O)c2ccc(Cl)cc2)cc2c(=O)n3ccccc3nc2n1C1CCCC1 | - | 0 | - | - | 0 | 55.1
COC(=O)c1cncc(C)c1 | 0 | 0 | - | 0 | 0 | 0
CCN(CC)c1ccc(/C=N/Nc2nc(C)cc(=O)[nH]2)c(O)c1 | 0 | 0 | 98.6 | 0 | 0 | 0
CC1=CC(=C(C#N)C#N)c2ccccc2N1C | 0 | 0 | 99 | 0 | 0 | 0
O=C(Nc1ccccc1F)C(=Cc1sc(N2CCOCC2)nc1-c1ccccc1)C(=O)Nc1ccccc1F | 0 | 0 | 53 | 0 | 0 | 0
COc1ccc(C2c3[nH]c4ccccc4c3CCN2CCCn2cccn2)c(F)c1 (configuration not stated) | 0 | 0 | - | 0 | 0 | 0
O=C(NCC(=O)N1CCCC1)c1ccc(Cl)cc1 | - | 0 | - | - | 0 | 0
CCCN(CC(=O)Nc1ccccc1OC)C(=O)c1cc(-c2ccccc2)nn1-c1ccccc1 | - | 0 | - | - | 0 | -
Cc1onc(-c2ccccc2Cl)c1C(=O)N(C)C1CCCCC1 | 0 | 0 | 78 | 0 | 0 | 0
CC(=O)NN1C(=O)/C(=C/c2ccc(C(C)C)cc2)SC1=S | 0 | 0 | 0 | 0 | 0 | 0
CCC1(C)Cc2nc3[nH]c(=S)n(-c4ccccc4C)c(=O)c3cc2CO1 (configuration not stated) | 0 | 0 | - | 0 | 0 | 0
O=C(c1ccc(COc2ccccc2Cl)o1)N1CCN(Cc2ccc3c(c2)OCO3)CC1 | 0 | 0 | 90.4 | 73.0! | 0 | 0
CCC(Cc1ccccc1)NC(=O)CCNS(=O)(=O)c1cc(Br)cnc1N (configuration not stated) | - | 0 | - | - | 0 | 0
CC[n+]1ccccc1/C=C1\Sc2ccc(C)cc2N1C | - | 0 | - | - | 0 | 63
CCc1nnc(NC(=O)c2ccc(S(=O)(=O)N(CC)Cc3ccccc3)cc2)o1 | 0 | 0 | 98.5 | - | 0 | 0
CCCc1cc(=O)[nH]c(SCC(=O)N2CCN(S(=O)(=O)c3ccc(Cl)cc3)CC2)n1 | 0 | 0 | 67 | 0 | 0 | 0
CC(C)(C)c1cc(NC(=O)CSc2nncs2)n(-c2ccccc2)n1 | 0 | 0 | 55.0 | 0 | 0 | 0
Cc1cc(C)n(Cc2ccc(NC(=O)c3nn(C)cc3[N+](=O)[O-])cc2)n1 | 0 | 0 | 0 | 0 | 0 | 0
Cc1cccc(N2CCN(C(=O)COc3cccc4c3OC(C)(C)C4)CC2)c1C | 0 | 0 | 0 | 79 | 0 | 0
SMILES | Dynein cargo inh | UPR XBP1 act | Lmaj promast | CHOP inhibitor | CHOP UPR activ | T cruzi inh
CC(C)(C)C(=O)Nc1cccc(-c2nc3ccccc3[nH]2)c1 | 0 | 0 | 0 | 0 | 0 | 0
C=CCOc1cccc(C(=O)N2CCCC(Nc3ccc4c(c3)OCCO4)C2)c1 (configuration not stated) | - | 0 | - | - | 0 | 0
Cc1ccc(NC(=O)NC2CCCCCCC2)cc1C | - | 0 | - | - | 0 | -
N=S(=O)(O)Cc1noc2ccccc12 | - | - | - | 0 | - | -
Cn1c(=O)n(Cc2ccccc2)c(=O)c2c1nc1n2CCCN1Cc1ccccc1 | 0 | 0 | 0 | 0 | 0 | 0
COCCN(C(=O)Cc1cccs1)C(C(=O)NCc1ccc(OC)cc1)c1ccc(C(C)C)cc1 (configuration not stated) | - | 0 | 0 | 93.9 | 0 | 0
COCCn1c(SCC(=O)Nc2ccccc2)nc2c(oc3ccccc32)c1=O | 0 | 0 | 0 | 0 | 0 | 0
Cc1ccc2nc(C)cc(Nc3ccc4c(c3)OCCO4)c2c1 | 0 | 0 | 100 | 0 | 0 | 0
Cc1ccccc1NC(=O)CCN1CCc2ccccc2C1 | 0 | 0 | 0 | 0 | 0 | 0
O=S(=O)(c1ccc(Cl)cc1)N1CCC(n2cnc3cc(C(F)(F)F)ccc32)CC1 | 0 | 0 | 0 | - | 0 | 56
Cc1ccc(C)c(CN2C(=O)COc3ccccc32)c1 | - | 0 | - | - | 0 | 0
Cc1ccc(Cl)cc1N1CCN(C(=O)Cn2ncn3cccc3c2=O)CC1 | - | 0 | - | - | 0 | 0
CCN(C(=O)CSc1ncccn1)c1cccc2ccccc12 | - | 0 | - | - | 0 | -
CCN(CC)S(=O)(=O)c1ccc(C(=O)Nc2cccc(C)c2)cc1 | 0 | 0 | 0 | 76.9 | 0 | 0
Fc1ccc(N/N=C2/CC(c3ccccc3)Oc3ccccc32)c(F)c1 (configuration not stated) | 0 | 0 | 71.5 | 0 | 0 | 0
COc1ccc(NC(=O)CC2C(=O)N(Cc3ccccc3)C(=S)N2CCN2CCOCC2)cc1 (configuration not stated) | 0 | 0 | 98 | 0 | 0 | 0
Cc1cccc(C)c1NC(=O)COC(=O)[C@@H]1CCCN1C(=O)c1cccs1 | - | 0 | - | - | 0 | -
O=C(Cc1n[nH]c(=O)c2ccccc12)Nc1cc(C(F)(F)F)ccc1-n1cncn1 | - | 0 | - | - | 0 | -
CCOC(=O)C1(CCc2ccccc2)CCN(Cc2ccc(O)cc2)CC1 | 0 | 0 | 95 | 0 | 0 | 0
CCOc1ccc(CNCCCSc2ncccn2)cc1OC | - | 0 | - | - | 0 | 0
COc1cccc(CN2CCCC(C(=O)c3ccc4c(c3)OCO4)C2)c1OC (configuration not stated) | 0 | 0 | 90 | 0 | 0 | 0
COc1ccc(CN2C(=O)c3ccccc3C2=O)cc1C(=O)O | - | 0 | - | - | 0 | 0
COc1cc(CNC23CC4CC(CC(C4)C2)C3)ccc1OCc1ccccc1 | 0 | 0 | 78.7 | 0 | 0 | 0
Cc1[nH]c2ccccc2c1CCN(Cc1cccnc1)C(=S)Nc1cccc(F)c1 | 0 | 0 | 100 | 0 | 0 | 58
Cc1ccc(NC(=O)c2oc3ccccc3c2COC(C)C)cc1S(=O)(=O)N1CCOCC1 | - | 0 | - | - | 0 | -
CC1(C)Cc2c(c(N3CCOCC3)nc3sc4c(=O)[nH]cnc4c23)CS1 | 0 | 0 | 0 | 0 | 0 | 0
COCCn1c(SCC(=O)NC2CCCCC2)nnc1-c1ccncc1 | - | 0 | - | - | 0 | 0

Screening results deposited in PubChem by several laboratories.
